{"source": "paper PMC11476771", "about": "(BMC Nephrology, 2024)", "key": {"Safety [1]": {"assay": "Safety", "format": "in vivo, human", "conditions": "HD subjects; multiple-dose PK study"}, "[2]": {"format": "in vivo, human", "in_short": "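Open-label, parallel-group, single 3.0 mcg/kg IV dose by check-in weight in NDD subjects stratified by MDRD eGFR, and in matched healthy controls. Plasma sampled predose to 72 h; urine collected in intervals to 72 h. LC-MS/MS (LLOQ 0.1 ng/mL plasma, 1.0 ng/mL urine); noncompartmental parameters. ANCOVA on ln Cmax/AUCinf (covariates age, weight, BMI, sex) gave geometric mean ratios with 90% CI. CL was regressed linearly on eGFR.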"}, "Safety [3]": {"assay": "Safety", "format": "in vivo, human", "conditions": "single IV 3.0 mcg/kg"}, "[4]": {"conditions": "hemodialysis patients after treatment discontinued; cited from earlier work"}, "Multiple-dose phase 2": {"assay": "Multiple-dose phase 2", "format": "in vivo, human", "conditions": "for Dose proportionality of Cmax and AUC0 − 48 (power model): 0.5, 1.0, 2.5 mcg/kg, 95% CIs included 1", "in_short": "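Randomized, double-blind, placebo-controlled dose escalation in HD subjects. Sequential cohorts of 8 (6 active, 2 placebo), randomized 3:1 within strata of urine output. IV bolus given within 15 min after each of 3 HD sessions over 1 week. Serial plasma sampled days 1–8 by LC-MS/MS (LLOQ 0.1 ng/mL). Noncompartmental parameters; RAC from day 5:day 1 AUC0−48; power-model dose proportionality.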"}}, "note": "Read-outs that look alike come from different tables or passages of the source.", "data": [{"smiles": "CC(C)C[C@@H](NC(=O)[C@@H](Cc1ccccc1)NC(=O)[C@H](N)Cc1ccccc1)C(=O)N[C@H](CCCCN)C(=O)N1CCC(N)(C(=O)O)CC1", "note": "[difelikefalin]", "values": [{"measurement": "SAEs, severe TEAEs, TEAEs leading to discontinuation, deaths", "setting": "Safety [1]", "result": "no SAEs, severe TEAEs, TEAEs that led to drug discontinuations, or deaths"}, {"measurement": "Intercept of total CL versus eGFR", "setting": "[2]; CL value = intercept + slope * eGFR, IV 3.0 mcg/kg, 95% CI 3.734794–20.470724", "result": 12.1}, {"measurement": "Slope of total CL versus eGFR", "setting": "[2]; CL value = intercept + slope * eGFR, IV 3.0 mcg/kg, NDD subjects with impaired or normal renal function, 95% CI 0.482284–0.718031, P < 0.0001", "result": 0.6002}, {"measurement": "Exposure relative to healthy subjects", "setting": "[2]; moderate renal impairment vs healthy subjects, single IV 3.0 mcg/kg", "result": 1.7, "unit": "fold"}, {"measurement": "Reduction of clearance compared with healthy subjects", "setting": "[2]; moderate renal impairment, single IV 3.0 mcg/kg", "result": 47.0, "unit": "%"}, {"measurement": "Exposure relative to healthy subjects", "setting": "[2]; severe renal impairment vs healthy subjects, single IV 3.0 mcg/kg", "result": 3.3, "unit": "fold"}, {"measurement": "Reduction of clearance compared with healthy subjects", "setting": "[2]; severe renal impairment, single IV 3.0 mcg/kg", "result": 71.7, "unit": "%"}, {"measurement": "Time of peak plasma concentration", "setting": "[2]; single IV 3.0 mcg/kg, first post-dose PK sample, across all treatment groups", "result": "2 to 3", "unit": "min"}, {"measurement": "Subjects with vomiting", "setting": "Safety [3]; 3/36 subjects", "result": 8.3, "unit": "%"}, {"measurement": "Subjects with dizziness", "setting": "Safety [3]; 4/36 subjects", "result": 11.1, "unit": "%"}, {"measurement": "Subjects with mild headache", "setting": "Safety [3]; 4/36 subjects", "result": 11.1, "unit": "%"}, {"measurement": "Subjects with paresthesia (mild)", "setting": "Safety [3]; 5/36 subjects", "result": 13.9, "unit": "%"}, {"measurement": "Subjects reporting TEAEs", "setting": "Safety [3]; 17/36 subjects", "result": 47.2, "unit": "%"}, {"measurement": "Serious AEs", "setting": "Safety [3]; all 36 subjects", "result": "none were serious AEs"}, {"measurement": "Total number of TEAEs", "setting": "Safety [3]; all 36 subjects", "result": 37}, {"measurement": "TEAEs considered related to study drug", "setting": "Safety [3]; all 36 subjects, number of events", "result": 17}, {"measurement": "TEAEs of moderate severity", "setting": "Safety [3]; number of events, most TEAEs mild", "result": 7}, {"measurement": "Detectability in plasma after dialysis cycles", "setting": "[4]", "result": "no longer detectable in plasma after 2 dialysis cycles"}, {"measurement": "Reduction of plasma concentration by a single dialysis cycle", "setting": "[4]", "result": "approximately 83%"}, {"measurement": "Dose proportionality of Cmax and AUC0 − 48 (power model)", "setting": "Multiple-dose phase 2; HD subjects", "result": "slope values were all close to unity"}, {"measurement": "Dose proportionality of Cmax and AUC0 − 48 (power model)", "setting": "Multiple-dose phase 2; HD subjects, listed as IV difelikefalin", "result": "demonstrated dose proportionality"}, {"measurement": "Mean t1/2, range over dose groups", "setting": "Multiple-dose phase 2; HD subjects, day 1, 0.5-2.5 mcg/kg", "result": "1390 to 1870", "unit": "min"}, {"measurement": "Mean accumulation ratio (RAC), range over dose groups", "setting": "Multiple-dose phase 2; HD subjects, day 5, 3 dose groups", "result": "1.0–1.2"}, {"measurement": "Increase of half-life in HD subjects compared with normal renal function", "setting": "Multiple-dose phase 2; cross-study comparison", "result": "approximately 10 fold"}, {"measurement": "Clearance in HD subjects prior to dialysis as % of healthy subjects", "setting": "Multiple-dose phase 2; cross-study comparison, reference is 2.5 mcg/kg HD group", "result": 14, "unit": "%"}, {"measurement": "Tmax", "setting": "Multiple-dose phase 2; human, in vivo, iv", "result": 5, "unit": "min"}]}]}
